High-throughput results from PubChem.
Compounds with a hit are over-represented: about 2.6% of the library has one in this group of screens.
SENP8 block-1 = SENP8 (human) protease inhibition; recombinant SENP8, Nedd8 substrate fluorescence; inhibition, % at 20 µM; 0.64% of 360,000 active; in the data active = inhibition mostly above about 40%, no sharp cut-off; inactive = mostly below about 27%
Target sequence (Q96LD8 whole entry, looked up): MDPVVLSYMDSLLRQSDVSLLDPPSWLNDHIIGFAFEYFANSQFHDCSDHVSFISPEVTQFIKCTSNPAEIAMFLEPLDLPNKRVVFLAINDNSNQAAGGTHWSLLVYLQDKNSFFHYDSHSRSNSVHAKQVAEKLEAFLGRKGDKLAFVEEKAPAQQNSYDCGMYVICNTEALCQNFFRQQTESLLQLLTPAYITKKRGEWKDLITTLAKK
SENP6 inh = blocks the human protease SENP6; Recombinant SENP6 catalytic domain, aminoluciferin luminescence; inhibition, % at 10 µM; 1.8% of 330,000 active; AID 2599;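 active = inhibition above about 50% at the single tested dose, limit read from the data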
SENP7 inh = blocks the human protease SENP7. 1.5% of 330,000 active. inhibition, % at 5 µM. recombinant SENP7, Z-RLRGG-aminoluciferin luminescence, 40 min;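 active = inhibition above about 50% at the single test dose, limit read from the data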
SENP1 FRET inh = SENP1 (human) catalytic domain inhibition; AID 624204; recombinant SENP1 catalytic domain, CyPet-SUMO1-YPet FRET cleavage; Q9P0U3; inhibition, % at 10 µM; 0.21% of 360,000 active;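 active = inhibition at least 30% at 10 µM, raw YFP signal under a set limit, fluorescence ratio 0.5 to 1.5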
Target sequence (Q9P0U3 419-644 limits assumed): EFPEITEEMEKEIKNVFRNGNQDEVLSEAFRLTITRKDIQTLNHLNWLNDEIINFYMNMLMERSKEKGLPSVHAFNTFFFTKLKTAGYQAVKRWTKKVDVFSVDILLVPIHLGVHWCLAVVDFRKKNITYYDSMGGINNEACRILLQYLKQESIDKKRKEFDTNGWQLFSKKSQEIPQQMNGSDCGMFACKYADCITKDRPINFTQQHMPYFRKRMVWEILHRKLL
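Controls: no-enzyme wells low, DMSO-plus-enzyme wells high control. Test system: human recombinant His6-tagged SENP1 catalytic domain enzyme. Reagent: SFCypet-SUMO1-SFYpet FRET protein substrate, 25 nM final. Doses: one dose per compound, 10 µM, 0.5% DMSO. Detection: FRET, CFP and YFP emission. Timing: 50 min reaction at room temperature.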
SENP8 block-2 = SENP8 protease inhibition | Q96LD8 | purified SENP8, Z-RLRGG-aminoluciferin cleavage, luminescence | inhibition, % at 10 µM | 1.2% of 330,000 active; in the data active = inhibition above about 50%
Platelet DG rel = platelet dense granule release activity; human platelet-rich plasma, SFLLRN dense granule ATP release, luminescence; inhibition, %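 (compounds screened at 7.5 µM in platelet-rich plasma)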; 0.22% of 300,000 active; AID 1663;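 active = mean replicate score, as percent of positive control, at or above 50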
Hits are given with their value; - = inactive; . = no result shown.

SMILES	SENP8 block-1	SENP6 inh	SENP7 inh	SENP1 FRET inh	SENP8 block-2	Platelet DG rel
COc1cccc(NC2=C(NCCO)C(=O)c3ccccc3C2=O)c1	53.7	-	-	-	-	-
Cc1[nH]n(-c2ccccc2)c(=O)c1N=Nc1ccc2c(c1)OCO2	46	-	-	-	-	-
Cc1ccc(C(=O)Cc2nc3ccccc3[nH]2)cc1	-	-	-	-	-	-
Cc1ccccc1Nc1nc(-c2sc(NC(=O)c3ccccc3)nc2C)cs1	.	80	61	.	61	-
O=C(CSc1ccccc1)Nc1ccc(-c2nc3ccccc3[nH]2)cc1	-	-	-	-	-	-
Cc1nn(-c2ccccc2)c(Cl)c1/C=N/NC(N)=O	-	-	-	-	-	-
O=[N+]([O-])c1ccc(/C=N/Nc2ccc3ccccc3c2)o1	-	-	-	37.9	-	-
O=C(Nc1ccc([N+](=O)[O-])cc1Cl)c1cc(Cl)ccc1O	-	99	100	-	98	.
COc1ccc(-c2ccc3c(N)c(C(=O)c4cccc(OC)c4)sc3n2)cc1	-	-	-	-	-	-
O=C1/C(=C\c2cc(Br)cc(Br)c2O)SC(=S)N1Cc1ccccc1	40	-	-	-	-	-
Oc1ccccc1CNc1cccc2cccnc12	-	91	66	-	79	-
CC(=O)Oc1cc2cccc(OC(C)=O)c(=O)c2c(OC(C)=O)c1OC(C)=O	44	-	-	-	-	-
C/C=C/c1ccc(OCCCCn2cncn2)c(OC)c1	-	-	-	-	-	.
O=[N+]([O-])c1cccc(C=NNc2ccccc2)c1	-	.	.	-	.	.
CCCCCC(=O)NNC(=O)Nc1ccccc1	-	-	-	-	-	-
O=C(O)c1ccccc1N/N=C/c1c(Sc2nnnn2-c2ccccc2)nc2ccccn2c1=O	-	-	-	71	-	-
CCN(Cc1ccncc1)C(=O)c1cc(COc2ccc(OC)cc2Cl)on1	-	-	-	-	-	-
COc1ccc2c(Cl)c(C(=O)NN3CCN(C)CC3)sc2c1	-	-	-	-	-	-
COc1cccc(-c2cnc3c(NC(C)=O)cc(-c4ccc(C(=O)NC5CC5)cc4)cn23)c1	-	.	.	-	.	.
CSc1ccccc1-c1nnc(-c2ccc(C)cc2)o1	-	-	-	-	-	-
N#Cc1ccsc1NC(=O)c1ccc(Cl)c([N+](=O)[O-])c1	-	96	91	-	94	-
O=C(NCc1ccccc1)C(=O)Nc1cccc(C(=O)O)c1	-	93	93	-	84	-
O=C1c2ccccc2-c2onc3ccc(NCc4ccco4)c1c23	100	64	-	-	-	-
Cc1noc(C)c1C(=O)Nc1nc(-c2cccs2)cs1	-	-	-	-	-	.
C=CCSc1nnc(-c2ccccc2N=Cc2c(C)[nH]n(-c3ccccc3)c2=O)c(=O)[nH]1	-	-	-	-	-	-
SMILES	SENP8 block-1	SENP6 inh	SENP7 inh	SENP1 FRET inh	SENP8 block-2	Platelet DG rel
Cc1cc(/C=C2\SC(=S)N(C)C2=O)c(C)n1-c1ccccc1O	-	87	77	-	70	-
COC(=O)c1cc(C)nc2c1C(=O)C(=O)C=C2N1CCOCC1	111.0	90.4	93.2	-	98.3	-
O=C(COC(=O)c1ccco1)Nc1ccc(N2CCOCC2)cc1	-	-	-	-	-	.
COCCN1C(=O)/C(=C/c2ccc(N3CCCC3)cc2)SC1=S	43.7	-	-	-	-	-
CCOC(=O)C1=C(C)N[C@@]2(O)c3ccccc3C(=O)[C@@]12O	-	-	-	-	-	-
Cc1ccc(NC(=O)/C(=C\c2ccc([N+](=O)[O-])cc2)NC(=O)c2ccccc2)cc1	-	-	-	-	-	-
CN(C1CCCCC1)S(=O)(=O)c1ccc2c(c1)c(=O)c(C(=O)O)cn2C	-	.	.	-	.	.
NC(=O)C1C(=O)c2ccccc2C1(C[N+](=O)[O-])c1ccccc1 (stereo not drawn)	-	.	.	-	.	.
O=C(Nc1cccc(F)c1)c1ccc2c(c1)OCO2	-	86	90	-	71	-
